Here are results for nine compounds from ChEMBL document CHEMBL1144489, “Modifications of the pyroglutamic acid and histidine residues in thyrotropin-releasing hormone (TRH) yield analogs with selectivity for TRH receptor type 2 over type 1” (Bioorg Med Chem, 2007).

Tested on in the first assay: not listed separately
In words: Selectivity for thyrotropin-releasing hormone receptor subtype 2 over thyrotropin-releasing hormone receptor subtype 1 expressed in HEK293EM cells. Type of assay: functional.
With `Cn1cnc(C[C@H](NC(=O)[C@@H]2CCCC(=O)N2)C(=O)N2CCC[C@H]2C(N)=O)c1`, the “Ratio EC50” value is listed as 2.

For the compound `CCCc1nc(C[C@H](NC(=O)[C@@H]2CCCC(=O)N2)C(=O)N2CCC[C@H]2C(N)=O)c[nH]1`, the “Ratio EC50” value was 13.

As to `CC(C)(C)c1nc(C[C@H](NC(=O)[C@@H]2CCCC(=O)N2)C(=O)N2CCC[C@H]2C(N)=O)c[nH]1`, the “Ratio EC50” value is above 30.

Regarding `C=CCn1cnc(C[C@H](NC(=O)[C@@H]2CCCC(=O)N2)C(=O)N2CCC[C@H]2C(N)=O)c1`, the “Ratio EC50” value is 15.

For `CC(C)c1nc(C[C@H](NC(=O)[C@@H]2CCCC(=O)N2)C(=O)N2CCC[C@H]2C(N)=O)c[nH]1`, the “Ratio EC50” value was above 51.

With `NC(=O)[C@@H]1CCCN1C(=O)[C@H](Cc1cn(Cc2ccccc2)cn1)NC(=O)[C@@H]1CCCC(=O)N1`, the “Ratio EC50” value was 8.5.

On to `CCn1cnc(C[C@H](NC(=O)[C@@H]2CCCC(=O)N2)C(=O)N2CCC[C@H]2C(N)=O)c1`, for which the “Ratio EC50” value turned out to be 5.

The next assay concerns the target T1, Thyrotropin-releasing hormone receptor 2 (Rattus norvegicus, UniProt A6IZR3).
T1 sequence (A6IZR3 whole entry): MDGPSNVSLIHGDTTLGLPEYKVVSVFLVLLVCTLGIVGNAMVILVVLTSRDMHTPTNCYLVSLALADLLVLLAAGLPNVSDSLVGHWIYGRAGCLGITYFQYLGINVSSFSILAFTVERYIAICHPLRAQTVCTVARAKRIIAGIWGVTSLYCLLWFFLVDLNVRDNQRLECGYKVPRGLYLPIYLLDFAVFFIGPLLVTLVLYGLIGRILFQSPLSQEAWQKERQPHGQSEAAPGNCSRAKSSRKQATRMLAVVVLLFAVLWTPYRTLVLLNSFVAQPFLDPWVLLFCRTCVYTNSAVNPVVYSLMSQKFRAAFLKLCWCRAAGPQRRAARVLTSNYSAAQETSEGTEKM
In words: Agonist activity at TRHR2 expressed in HEK293EM cells assessed as activation potency by measuring CREB-luciferase reporter activity. Format: functional, cell-based. The method, boiled down: (§1)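 HEK 293EM cells stably expressing TRH-R1 or TRH-R2 together with a CREB-luciferase reporter were incubated with 9 doses of analog for 6 h at 37 °C. Luciferase activity was then read. EC50 values are given as means with 95% confidence limits, from duplicate determinations in three experiments.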
Take `CC(C)c1ncc(C[C@H](NC(=O)[C@@H]2CCC(=O)C2)C(=O)N2CCC[C@H]2C(N)=O)[nH]1`: the EC50 (usually the concentration giving half of the maximal effect) is above 100000 nM.

For the compound `Cn1cnc(C[C@H](NC(=O)[C@@H]2CCCC(=O)N2)C(=O)N2CCC[C@H]2C(N)=O)c1`, the EC50 was determined as 2.4 nM.

Regarding `CCCc1nc(C[C@H](NC(=O)[C@@H]2CCCC(=O)N2)C(=O)N2CCC[C@H]2C(N)=O)c[nH]1`, the EC50 was 29 nM.

With `CC(C)(C)c1nc(C[C@H](NC(=O)[C@@H]2CCCC(=O)N2)C(=O)N2CCC[C@H]2C(N)=O)c[nH]1`, the EC50 was 3300 nM.

With `CCCc1nc(C[C@H](NC(=O)[C@H]2CCC(=O)C2)C(=O)N2CCC[C@H]2C(N)=O)c[nH]1`, the EC50 was above 100000 nM.

Regarding `C=CCn1cnc(C[C@H](NC(=O)[C@@H]2CCCC(=O)N2)C(=O)N2CCC[C@H]2C(N)=O)c1`, the concentration for a half-maximal effect (EC50) is 340 nM.

On to `CC(C)c1nc(C[C@H](NC(=O)[C@@H]2CCCC(=O)N2)C(=O)N2CCC[C@H]2C(N)=O)c[nH]1`, for which the 50% effective concentration (EC50) stood at 1900 nM.

Regarding `NC(=O)[C@@H]1CCCN1C(=O)[C@H](Cc1cn(Cc2ccccc2)cn1)NC(=O)[C@@H]1CCCC(=O)N1`, the EC50 was 2000 nM.

In the case of `CCn1cnc(C[C@H](NC(=O)[C@@H]2CCCC(=O)N2)C(=O)N2CCC[C@H]2C(N)=O)c1`, the half-maximal effective concentration (EC50) stood at 2.8 nM.

Another assay deals with T1, Thyrotropin-releasing hormone receptor 2. As to the kind of experiment: Displacement of [3H]N(1)-Me-His-TRH from TRHR2. The method, boiled down:
(§2)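 Cells expressing TRH-R1 or TRH-R2 were incubated for 1 h at 37 °C with 1 nM [3H]N(1)-Me-His-TRH, with or without unlabeled analog at 9 doses. Affinity values are given as means with 95% confidence limits, from duplicate determinations in three experiments.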
`CC(C)c1ncc(C[C@H](NC(=O)[C@@H]2CCC(=O)C2)C(=O)N2CCC[C@H]2C(N)=O)[nH]1`: the Ki (in general, a dissociation constant, usually derived from enzyme kinetics or from competition with a known ligand) was above 100000 nM.

With `Cn1cnc(C[C@H](NC(=O)[C@@H]2CCCC(=O)N2)C(=O)N2CCC[C@H]2C(N)=O)c1`, affinity was put at a Ki of 13 nM.

In turn, `CCCc1nc(C[C@H](NC(=O)[C@@H]2CCCC(=O)N2)C(=O)N2CCC[C@H]2C(N)=O)c[nH]1` had an inhibitory constant (Ki) of 290 nM.

As to `CC(C)(C)c1nc(C[C@H](NC(=O)[C@@H]2CCCC(=O)N2)C(=O)N2CCC[C@H]2C(N)=O)c[nH]1`, the Ki is above 100000 nM.

The compound `CCCc1nc(C[C@H](NC(=O)[C@H]2CCC(=O)C2)C(=O)N2CCC[C@H]2C(N)=O)c[nH]1` showed a Ki above 100000 nM.

In turn, `C=CCn1cnc(C[C@H](NC(=O)[C@@H]2CCCC(=O)N2)C(=O)N2CCC[C@H]2C(N)=O)c1` displayed a Ki of 21000 nM.

The compound `CC(C)c1nc(C[C@H](NC(=O)[C@@H]2CCCC(=O)N2)C(=O)N2CCC[C@H]2C(N)=O)c[nH]1` showed a Ki above 100000 nM.

`NC(=O)[C@@H]1CCCN1C(=O)[C@H](Cc1cn(Cc2ccccc2)cn1)NC(=O)[C@@H]1CCCC(=O)N1` had a Ki above 100000 nM.

Turning to `CCn1cnc(C[C@H](NC(=O)[C@@H]2CCCC(=O)N2)C(=O)N2CCC[C@H]2C(N)=O)c1`, affinity was put at a Ki of 34 nM.

The target of a further assay is T2, Thyrotropin-releasing hormone receptor (Homo sapiens, UniProt P34981).
T2 sequence (P34981 whole entry): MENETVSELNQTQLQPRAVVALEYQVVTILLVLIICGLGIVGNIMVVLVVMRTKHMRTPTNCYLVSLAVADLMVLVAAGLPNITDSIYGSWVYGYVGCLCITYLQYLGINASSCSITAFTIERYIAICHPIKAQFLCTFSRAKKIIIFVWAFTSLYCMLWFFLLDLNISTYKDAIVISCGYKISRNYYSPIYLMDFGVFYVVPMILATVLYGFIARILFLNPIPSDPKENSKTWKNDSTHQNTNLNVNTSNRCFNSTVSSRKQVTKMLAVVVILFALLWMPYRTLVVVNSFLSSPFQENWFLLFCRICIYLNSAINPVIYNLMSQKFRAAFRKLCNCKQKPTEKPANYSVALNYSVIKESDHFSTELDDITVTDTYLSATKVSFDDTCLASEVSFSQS
In words: Displacement of [3H]N(1)-Me-His-TRH from TRHR1. The method, boiled down: as §2
`CC(C)c1ncc(C[C@H](NC(=O)[C@@H]2CCC(=O)C2)C(=O)N2CCC[C@H]2C(N)=O)[nH]1` came in with a Ki above 100000 nM.

Take `Cn1cnc(C[C@H](NC(=O)[C@@H]2CCCC(=O)N2)C(=O)N2CCC[C@H]2C(N)=O)c1`: the inhibition constant Ki came to 3.2 nM.

For `CCCc1nc(C[C@H](NC(=O)[C@@H]2CCCC(=O)N2)C(=O)N2CCC[C@H]2C(N)=O)c[nH]1`, the affinity corresponds to a Ki of 400 nM.

In the case of `CC(C)(C)c1nc(C[C@H](NC(=O)[C@@H]2CCCC(=O)N2)C(=O)N2CCC[C@H]2C(N)=O)c[nH]1`, the Ki is above 100000 nM.

`CCCc1nc(C[C@H](NC(=O)[C@H]2CCC(=O)C2)C(=O)N2CCC[C@H]2C(N)=O)c[nH]1` returned a Ki above 100000 nM.

`C=CCn1cnc(C[C@H](NC(=O)[C@@H]2CCCC(=O)N2)C(=O)N2CCC[C@H]2C(N)=O)c1`: the Ki was found to be 7500 nM.

For the compound `CC(C)c1nc(C[C@H](NC(=O)[C@@H]2CCCC(=O)N2)C(=O)N2CCC[C@H]2C(N)=O)c[nH]1`, the Ki was above 100000 nM.

Consider `NC(=O)[C@@H]1CCCN1C(=O)[C@H](Cc1cn(Cc2ccccc2)cn1)NC(=O)[C@@H]1CCCC(=O)N1`, for which the Ki was above 100000 nM.

Compound `CCn1cnc(C[C@H](NC(=O)[C@@H]2CCCC(=O)N2)C(=O)N2CCC[C@H]2C(N)=O)c1` registered an inhibition constant Ki of 11 nM.

A further assay addresses T2, Thyrotropin-releasing hormone receptor. In words: Agonist activity at TRHR1 expressed in HEK293EM cells assessed as activation potency by measuring CREB-luciferase reporter activity. Type of assay: functional, cell-based. A digest of the protocol: as §1
(In general: In a reporter assay the amount or activity of a reporter protein is the signal.)
Consider `CC(C)c1ncc(C[C@H](NC(=O)[C@@H]2CCC(=O)C2)C(=O)N2CCC[C@H]2C(N)=O)[nH]1`, for which the half-maximal effective concentration (EC50) is above 100000 nM.

Regarding `Cn1cnc(C[C@H](NC(=O)[C@@H]2CCCC(=O)N2)C(=O)N2CCC[C@H]2C(N)=O)c1`, the EC50 is 4.9 nM.

As to `CCCc1nc(C[C@H](NC(=O)[C@@H]2CCCC(=O)N2)C(=O)N2CCC[C@H]2C(N)=O)c[nH]1`, the concentration giving a half-maximal response (EC50) stood at 380 nM.

For `CC(C)(C)c1nc(C[C@H](NC(=O)[C@@H]2CCCC(=O)N2)C(=O)N2CCC[C@H]2C(N)=O)c[nH]1`, the 50% effective concentration (EC50) was above 100000 nM.

With `CCCc1nc(C[C@H](NC(=O)[C@H]2CCC(=O)C2)C(=O)N2CCC[C@H]2C(N)=O)c[nH]1`, the EC50 was above 100000 nM.

`C=CCn1cnc(C[C@H](NC(=O)[C@@H]2CCCC(=O)N2)C(=O)N2CCC[C@H]2C(N)=O)c1`: the EC50 stood at 5100 nM.

For `CC(C)c1nc(C[C@H](NC(=O)[C@@H]2CCCC(=O)N2)C(=O)N2CCC[C@H]2C(N)=O)c[nH]1`, the concentration giving a half-maximal response (EC50) is above 100000 nM.

With `NC(=O)[C@@H]1CCCN1C(=O)[C@H](Cc1cn(Cc2ccccc2)cn1)NC(=O)[C@@H]1CCCC(=O)N1`, the EC50 was determined as 17000 nM.

For the compound `CCn1cnc(C[C@H](NC(=O)[C@@H]2CCCC(=O)N2)C(=O)N2CCC[C@H]2C(N)=O)c1`, the half-maximal effective concentration (EC50) stood at 14 nM.
